Measured values as given in ChEMBL document CHEMBL1148703, “Synthesis and antiviral evaluation of 6-(alkyl-heteroaryl)furo[2,3-d]pyrimidin-2(3H)-one nucleosides and analogues with ethynyl, ethenyl, and ethyl spacers at C6 of the furopyrimidine core” (J Med Chem, 2007).

Experiments:
[1] = system: Human alphaherpesvirus 3; assay: Antiviral activity against TK+ VZV OKA in HEL cells assessed as reduction of virus plaque formation after 5 days; format: functional, organism-based; details: Human alphaherpesvirus 3, OKA, 120 h
[2] = Cytotoxicity against HEL cells assessed as alteration in cell morphology after 3 days; format: cell-based; details: human
[3] = system: Human betaherpesvirus 5; assay: Antiviral activity against HCMV AD169 in HEL cells assessed as reduction of virus plaque formation after 7 days; format: functional, organism-based; details: Human betaherpesvirus 5, AD169, HEL, 168 h
How it was run: (§1)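 Confluent HEL fibroblasts were infected with HCMV at 100 pfu per well. After 2 h the residual virus was removed and medium with a range of compound concentrations was added (duplicate). Cells were incubated 7 days at 37 °C, then fixed with ethanol and stained with Giemsa. Virus-induced cytopathicity was scored microscopically, and EC50 was read from graphic plots of % cytopathicity versus concentration.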

[4] = system: Human betaherpesvirus 5; assay: Antiviral activity against HCMV Davis in HEL cells assessed as reduction of virus plaque formation after 7 days; format: functional, organism-based; details: Human betaherpesvirus 5, Davis, 168 h; how it was run: as §1
[5] = Cytotoxicity against HEL cells after 3 days; format: cell-based; details: human
How it was run: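 HEL cells were seeded at 5 × 10^3 cells/well and allowed to grow for 24 h. Medium containing graded compound concentrations was then added, followed by 3 days at 37 °C. Cell number was counted with a Coulter counter.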

[6] = system: Human alphaherpesvirus 3; assay: Antiviral activity against thymidine kinase deficient VZV 07/1 in HEL cells assessed as reduction of virus plaque formation after 5 days; format: functional, organism-based; details: Human alphaherpesvirus 3, 07/1, HEL, 120 h
[7] = system: Human alphaherpesvirus 3; assay: Antiviral activity against TK+ VZV YS in HEL cells assessed as reduction of virus plaque formation after 5 days; format: functional, organism-based; details: Human alphaherpesvirus 3, YS, 120 h
[8] = system: Human alphaherpesvirus 3; assay: Antiviral activity against thymidine kinase deficient VZV YS/R in HEL cells assessed as reduction of virus plaque formation after 5 days; format: functional, organism-based; details: Human alphaherpesvirus 3, YS/R, 120 h
[9] = target: T1, Thymidine kinase (Varicella-zoster virus (strain Dumas) (HHV-3) (Human herpesvirus 3), UniProt P09250); assay: Inhibition of VZV thymidine kinase; set-up: species or system Human alphaherpesvirus 3
T1 sequence (P09250 whole entry): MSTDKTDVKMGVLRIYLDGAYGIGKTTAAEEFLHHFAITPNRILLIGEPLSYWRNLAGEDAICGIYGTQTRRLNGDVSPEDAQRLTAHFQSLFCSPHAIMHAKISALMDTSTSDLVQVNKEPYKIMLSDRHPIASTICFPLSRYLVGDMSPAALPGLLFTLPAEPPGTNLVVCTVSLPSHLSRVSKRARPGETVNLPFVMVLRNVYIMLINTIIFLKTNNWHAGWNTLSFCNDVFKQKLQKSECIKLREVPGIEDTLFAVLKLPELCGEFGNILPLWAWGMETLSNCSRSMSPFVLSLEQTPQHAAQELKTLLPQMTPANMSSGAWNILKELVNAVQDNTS
How it was run: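 VZV TK enzyme assay in 50 mM Tris-HCl pH 8.0 with 2.5 mM MgCl2, 10 mM DTT, 2.5 mM ATP, 10 mM NaF, 1.0 mg/mL BSA and 1 µM [CH3-3H]dThd (0.1 µCi). Run 30 min at 37 °C, spotted on DE-81 discs, washed, radioactivity counted.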

O=c1nc2oc(CCc3ccccc3)cc2cn1[C@H]1C[C@H](O)[C@@H](CO)O1
EC50 [1]: 380 µM | MCC at 72 h [2]: > 560 µM | EC50 [3]: > 560 µM | EC50 [4]: > 560 µM | CC50 at 72 h [5]: > 560 µM | EC50 [6]: > 560 µM

CCCCCCc1ccc(-c2cc3cn([C@H]4C[C@H](O)[C@@H](CO)O4)c(=O)nc3o2)nc1
EC50 [7]: 0.045 µM | EC50 [1]: 0.06 µM | EC50 [8]: 70 µM | MCC at 72 h [2]: > 100 µM | EC50 [3]: > 100 µM | IC50 [9]: 3.7 µM | EC50 [4]: > 100 µM | CC50 at 72 h [5]: > 50 µM | EC50 [6]: > 100 µM

CCCCCCCCCCc1cc2cn([C@H]3C[C@H](O)[C@@H](CO)O3)c(=O)nc2o1
EC50 [7]: 0.066 µM | EC50 [1]: 0.094 µM | EC50 [8]: > 51 µM | MCC at 72 h [2]: ≥ 130 µM | EC50 [3]: > 130 µM | IC50 [9]: ≥ 500 µM | EC50 [4]: 64 µM | CC50 at 72 h [5]: > 510 µM | EC50 [6]: > 51 µM

CCCCCCCCC#Cc1cc2cn([C@H]3C[C@H](O)[C@@H](CO)O3)c(=O)nc2o1
IC50 [9]: 217 µM

CCCCCCc1ccc(-c2cc3cn([C@H]4C[C@H](O)[C@@H](CO)O4)c(=O)nc3o2)cn1
EC50 [7]: 0.09 µM | EC50 [1]: 0.14 µM | EC50 [8]: > 20 µM | MCC at 72 h [2]: 100 µM | EC50 [3]: > 20 µM | IC50 [9]: 30 µM | EC50 [4]: > 20 µM | CC50 at 72 h [5]: > 50 µM | EC50 [6]: > 20 µM

CCCCCCCC/C=C/c1cc2cn([C@H]3C[C@H](O)[C@@H](CO)O3)c(=O)nc2o1
EC50 [7]: 0.72 µM | EC50 [1]: 1.2 µM | EC50 [8]: 26 µM | MCC at 72 h [2]: ≥ 120 µM | EC50 [3]: 22 µM | IC50 [9]: 65 µM | EC50 [4]: 8.4 µM | CC50 at 72 h [5]: 230 µM | EC50 [6]: > 48 µM

CCCCCc1cnc(-c2cc3cn([C@H]4C[C@H](O)[C@@H](CO)O4)c(=O)nc3o2)nc1
EC50 [7]: 2 µM | EC50 [1]: 1.9 µM | EC50 [8]: > 100 µM | MCC at 72 h [2]: > 100 µM | EC50 [3]: > 100 µM | IC50 [9]: 24 µM | EC50 [4]: > 100 µM | CC50 at 72 h [5]: > 50 µM | EC50 [6]: > 100 µM

CCCCCCc1cnc(-c2cc3cn([C@H]4C[C@H](O)[C@@H](CO)O4)c(=O)nc3o2)nc1
EC50 [7]: 0.71 µM | EC50 [1]: 0.63 µM | EC50 [8]: > 100 µM | MCC at 72 h [2]: > 100 µM | EC50 [3]: > 100 µM | IC50 [9]: 15 µM | EC50 [4]: > 100 µM | CC50 at 72 h [5]: > 50 µM | EC50 [6]: > 100 µM

Nc1nc2c(ncn2COCCO)c(=O)[nH]1 [ACYCLOVIR]
MCC at 72 h [2]: > 220 µM | CC50 at 72 h [5]: > 890 µM

CCCc1ccc(C#Cc2cc3cn([C@H]4C[C@H](O)[C@@H](CO)O4)c(=O)nc3o2)cc1
EC50 [7]: 27 µM | EC50 [1]: 41 µM | EC50 [8]: > 50 µM | MCC at 72 h [2]: 87 µM | EC50 [3]: 15 µM | EC50 [4]: 8.7 µM | CC50 at 72 h [5]: > 120 µM | EC50 [6]: > 50 µM

CCCCCc1ccc(CCc2cc3cn([C@H]4C[C@H](O)[C@@H](CO)O4)c(=O)nc3o2)cc1
EC50 [1]: 18 µM | MCC at 72 h [2]: ≥ 470 µM | EC50 [3]: > 120 µM | EC50 [4]: > 120 µM | CC50 at 72 h [5]: > 470 µM | EC50 [6]: > 120 µM

CCCCCc1ccc(-c2cc3cn([C@H]4C[C@H](O)[C@@H](CO)O4)c(=O)nc3o2)nc1
EC50 [1]: 0.07 µM | EC50 [8]: > 100 µM | MCC at 72 h [2]: > 100 µM | EC50 [3]: > 100 µM | IC50 [9]: 4.2 µM | EC50 [4]: > 100 µM | CC50 at 72 h [5]: > 50 µM | EC50 [6]: > 100 µM

O=c1nc2oc(C#Cc3ccccc3)cc2cn1[C@H]1C[C@H](O)[C@@H](CO)O1
EC50 [7]: 99 µM | EC50 [1]: ≥ 140 µM | EC50 [8]: > 140 µM | MCC at 72 h [2]: > 570 µM | EC50 [3]: > 140 µM | IC50 [9]: 493 µM | EC50 [4]: > 140 µM | CC50 at 72 h [5]: > 570 µM | EC50 [6]: > 140 µM

Nc1nc2c(ncn2COC(CO)CO)c(=O)[nH]1 [GANCICLOVIR]
EC50 [7]: 2.3 µM | MCC at 72 h [2]: > 200 µM | EC50 [4]: 8.7 µM | CC50 at 72 h [5]: > 200 µM

O=c1[nH]c(=O)n([C@H]2C[C@H](O)[C@@H](CO)O2)cc1/C=C/Br [BRIVUDINE]
EC50 [7]: 0.01 µM | EC50 [1]: 0.01 µM | EC50 [8]: ≥ 130 µM | MCC at 72 h [2]: > 150 µM | CC50 at 72 h [5]: > 150 µM | EC50 [6]: ≥ 99 µM

CCCCCc1ccc(C#Cc2cc3cn([C@H]4C[C@H](O)[C@@H](CO)O4)c(=O)nc3o2)cc1
EC50 [7]: 19 µM | EC50 [1]: 17 µM | MCC at 72 h [2]: 470 µM | EC50 [3]: 13 µM | EC50 [4]: 11 µM | CC50 at 72 h [5]: 110 µM | EC50 [6]: 71 µM

CCCCc1ccc(-c2cc3cn([C@H]4C[C@H](O)[C@@H](CO)O4)c(=O)nc3o2)nc1
EC50 [7]: 0.36 µM | EC50 [1]: 0.23 µM | EC50 [8]: > 100 µM | MCC at 72 h [2]: > 100 µM | EC50 [3]: > 100 µM | IC50 [9]: 34 µM | EC50 [4]: > 100 µM | CC50 at 72 h [5]: > 50 µM | EC50 [6]: > 100 µM

CCCCCc1ccc(-c2cc3cn([C@H]4C[C@H](O)[C@@H](CO)O4)c(=O)nc3o2)cn1
EC50 [7]: 0.09 µM | EC50 [1]: 0.13 µM | EC50 [8]: > 20 µM | MCC at 72 h [2]: 100 µM | EC50 [3]: > 20 µM | IC50 [9]: 18 µM | EC50 [4]: > 20 µM | CC50 at 72 h [5]: > 50 µM | EC50 [6]: > 20 µM

CCCCCc1ccc(-c2cc3cn([C@H]4C[C@H](O)[C@@H](CO)O4)c(=O)nc3o2)cc1 [CF1743]
MCC at 72 h [2]: > 1.3 µM

CCCC#Cc1ccc(-c2cc3cn([C@H]4C[C@H](O)[C@@H](CO)O4)c(=O)nc3o2)cn1
EC50 [7]: 0.06 µM | EC50 [1]: 0.09 µM | EC50 [8]: > 20 µM | MCC at 72 h [2]: ≥ 100 µM | EC50 [3]: > 20 µM | IC50 [9]: 2.9 µM | EC50 [4]: > 20 µM | CC50 at 72 h [5]: > 50 µM | EC50 [6]: > 20 µM

Cc1ccc(C#Cc2cc3cn([C@H]4C[C@H](O)[C@@H](CO)O4)c(=O)nc3o2)cc1
EC50 [7]: 41 µM | EC50 [1]: 66 µM | MCC at 72 h [2]: ≥ 510 µM | EC50 [3]: 510 µM | EC50 [4]: > 130 µM | CC50 at 72 h [5]: 510 µM | EC50 [6]: 36 µM

Cc1ccc(CCc2cc3cn([C@H]4C[C@H](O)[C@@H](CO)O4)c(=O)nc3o2)cc1
EC50 [1]: > 140 µM | MCC at 72 h [2]: 540 µM | EC50 [3]: > 540 µM | EC50 [4]: > 540 µM | CC50 at 72 h [5]: > 540 µM | EC50 [6]: > 140 µM

CCCc1ccc(CCc2cc3cn([C@H]4C[C@H](O)[C@@H](CO)O4)c(=O)nc3o2)cc1
EC50 [7]: ≥ 50 µM | EC50 [1]: > 130 µM | EC50 [8]: > 130 µM | MCC at 72 h [2]: ≥ 130 µM | EC50 [3]: > 130 µM | IC50 [9]: > 500 µM | EC50 [4]: > 130 µM | CC50 at 72 h [5]: > 130 µM | EC50 [6]: > 50 µM
